From ChEMBL document CHEMBL3877293, “Synthesis and Antineoplastic Evaluation of Novel Unsymmetrical 1,3,4-Oxadiazoles” (J Med Chem, 2016)

Columns and labels:
[1] = Antiproliferative activity against human HeLa cells after 72 hrs by XTT assay; assay type: functional, cell-based
Procedure, shortened: (§1)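 Cells plated at 1500–2000 per well by doubling time, treated after 24 h with a concentration series in six triplicate wells, and incubated 72 h without a medium change. XTT reagent was then added for 4 h at 37 °C and absorbance read at 490 nm. IC50 is the concentration halving absorbance versus untreated cells. Experiments run in triplicate.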

[2] = Antiproliferative activity against human MCF7 cells after 72 hrs by XTT assay; assay type: functional, cell-based; details: MCF7, 72 h; procedure, shortened: as §1

SMILES	IC50 [1] [µM]	IC50 [2] [µM]
c1ccc(Cc2nnc(-c3c[nH]c4c3Cc3ccccc3-4)o2)cc1	> 10	> 10
Clc1ccc(-c2nnc(-c3c[nH]c4c3Cc3ccccc3-4)o2)cc1Cl	> 10	> 10
Clc1cccc(-c2nnc(-c3c[nH]c4c3Cc3ccccc3-4)o2)c1	> 10	> 10
c1ccc2c(c1)Cc1c(-c3nnc(C4CCCCC4)o3)c[nH]c1-2	> 10	> 10
COc1ccc2c(c1)-c1[nH]c(C)c(-c3nnc(-c4ccccc4)o3)c1C2	> 10	> 10
Cn1nc(-c2nnc(-c3ccccc3)o2)c2c1-c1ccccc1C2	> 10	> 10
Cc1ccc(Cc2nnc(-c3c[nH]c4c3Cc3ccccc3-4)o2)cc1	> 10	4.25
Clc1ccc(-c2nnc(-c3c[nH]c4c3Cc3ccccc3-4)o2)cc1	> 10	> 10
Cc1[nH]c2c(c1-c1nnc(-c3ccccc3)o1)Cc1cc(Br)ccc1-2	0.51	4.26
Clc1ccc(Cc2nnc(-c3c[nH]c4c3Cc3ccccc3-4)o2)cc1	> 10	> 10
Cc1[nH]c2c(c1-c1nnc(-c3ccccc3)o1)Cc1cc(C3CC3)ccc1-2	1.58	2.31
Cc1ccc2c(c1)Cc1c-2[nH]c(C)c1-c1nnc(-c2ccccc2)o1	5.3	> 10
COc1cc(-c2nnc(-c3c[nH]c4c3Cc3ccccc3-4)o2)cc(OC)c1OC	> 10	> 10
Cc1[nH]c2c(c1-c1nnc(-c3ccccc3)o1)Cc1cc(Cl)ccc1-2	4.5	> 10
c1ccc(-c2nnc(-c3nn(-c4ccccc4)c4c3Cc3ccccc3-4)o2)cc1	> 10	7.59
CC(C)(C)c1ccc(-c2nnc(-c3c[nH]c4c3Cc3ccccc3-4)o2)cc1	3.4	9.5
